According to article PMC9426946 (Biochimica et biophysica acta. Proteins and proteomics, 2022):

How the values were obtained:
CTRB2 [1] = biological target: T1, CTRB2 (Homo sapiens, UniProt Q6GPI1, Y164H); test: Michaelis-Menten kinetics on p-nitroanilide peptide substrates; type: biochemical; conditions: for kcat/KM, CTRB2 / kcat, CTRB2 / Km: 0.1 M Tris-HCl pH 8.0, 1 mM CaCl2, 0.05% Tween-20; for kcat, CTRB2 / Km: average of two independent measurements; for Km: read-out: KM, CTRB2
Procedure, shortened: (§1)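 Suc- and H-Ala-Ala-Pro-Phe-pNA were used at 8–1050 µM, from DMSO stocks calibrated by complete chymotryptic hydrolysis. Reactions were started by adding enzyme to 1 or 5 nM final. p-Nitroaniline release was followed at 410 nm for 3–5 min (ε 8,800 M-1cm-1), with rates taken from linear portions. KM and Vmax came from hyperbolic fits, averaging two independent measurements. Human enzymes were recombinant Y164H forms, ecotin-titrated.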

CTRB1 D236R = CTRB1 D236R (Homo sapiens, UniProt P17538, D236R/Y164H); test: as above; type: biochemical; conditions: for kcat/KM, CTRB1 D236R / kcat, CTRB1 D236R / Km: 0.1 M Tris-HCl pH 8.0, 1 mM CaCl2, 0.05% Tween-20; for kcat, CTRB1 D236R / Km: average of two independent measurements; for Km: read-out: KM, CTRB1 D236R
Sequence of CTRB1 D236R (P17538 19-263 Y164H/D236R): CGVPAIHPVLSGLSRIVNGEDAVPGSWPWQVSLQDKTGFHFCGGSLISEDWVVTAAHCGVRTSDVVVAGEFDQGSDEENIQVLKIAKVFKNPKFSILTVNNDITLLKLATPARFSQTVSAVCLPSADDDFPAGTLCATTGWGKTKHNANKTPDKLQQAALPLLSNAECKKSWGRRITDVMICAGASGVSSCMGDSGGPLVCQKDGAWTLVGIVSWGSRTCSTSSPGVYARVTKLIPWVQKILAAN
Procedure, shortened: as §1

CTRB1 S242T = CTRB1 S242T (Homo sapiens, UniProt P17538, S242T/Y164H); test: as above; type: biochemical; conditions: 0.1 M Tris-HCl pH 8.0, 1 mM CaCl2, 0.05% Tween-20; for kcat, CTRB1 S242T / Km: average of two independent measurements; for Km: read-out: KM, CTRB1 S242T
Sequence of CTRB1 S242T (P17538 19-263 Y164H/S242T): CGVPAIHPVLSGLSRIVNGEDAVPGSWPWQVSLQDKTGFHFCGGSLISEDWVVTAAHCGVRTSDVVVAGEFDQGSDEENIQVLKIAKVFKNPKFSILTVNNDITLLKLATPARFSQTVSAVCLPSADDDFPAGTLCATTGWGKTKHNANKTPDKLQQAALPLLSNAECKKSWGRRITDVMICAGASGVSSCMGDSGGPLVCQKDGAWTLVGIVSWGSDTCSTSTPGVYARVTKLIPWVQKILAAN
Procedure, shortened: as §1

CTRB1 = CTRB1 (Homo sapiens, UniProt P17538, Y164H); test: as above; type: biochemical; conditions: for kcat/KM, CTRB1 / Km: 0.1 M Tris-HCl pH 8.0, 1 mM CaCl2, 0.05% Tween-20; for Km: read-out: KM, CTRB1, average of two independent measurements
Sequence of CTRB1 (P17538 19-263 Y164H): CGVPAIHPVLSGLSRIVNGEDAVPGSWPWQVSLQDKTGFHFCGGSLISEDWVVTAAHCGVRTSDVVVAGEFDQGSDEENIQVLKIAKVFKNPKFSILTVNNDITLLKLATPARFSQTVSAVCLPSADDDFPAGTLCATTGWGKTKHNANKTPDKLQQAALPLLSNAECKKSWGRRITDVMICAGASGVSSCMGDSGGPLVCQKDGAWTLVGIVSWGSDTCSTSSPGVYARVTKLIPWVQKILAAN
Procedure, shortened: as §1

bCTRA = bCTRA (Bos taurus, UniProt P00766); test: as above; type: biochemical, bovine; conditions: for kcat/KM, bCTRA / kcat, bCTRA / Km: 0.1 M Tris-HCl pH 8.0, 1 mM CaCl2, 0.05% Tween-20; for kcat, bCTRA / Km: average of two independent measurements; for Km: read-out: KM, bCTRA
Procedure, shortened: as §1

[2] = biological target: chymotrypsin B1 (Homo sapiens) (UniProt P17538); conditions: cited from earlier work
Sequence of chymotrypsin B1 (Homo sapiens) (P17538 34-164, chain 2 of 2): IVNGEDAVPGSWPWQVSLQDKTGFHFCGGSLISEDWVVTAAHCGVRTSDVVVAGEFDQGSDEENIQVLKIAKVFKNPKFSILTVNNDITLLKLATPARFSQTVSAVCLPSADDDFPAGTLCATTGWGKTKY
Sequence of chymotrypsin B1 (Homo sapiens) (P17538 167-263, chain 3 of 2): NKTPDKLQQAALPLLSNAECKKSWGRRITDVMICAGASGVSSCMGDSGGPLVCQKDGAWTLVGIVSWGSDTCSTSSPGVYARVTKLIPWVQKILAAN

human CTRB2 = conditions: read-out: KD on human CTRB2; prior observations; cited from earlier work
CTRB2 [3] = biological target: T1, CTRB2; test: Casein digestion by chymotrypsins; type: biochemical; conditions: 0.2 mg/mL β-casein, 5 nM enzyme, 0.1 M Tris-HCl pH 8.0, 1 mM CaCl2, 37°C; SDS-PAGE densitometry, two experiments
[4] = relative to Suc-Ala-Ala-Pro-Phe-p-nitroanilide

T1 sequence (Q6GPI1 19-263 Y164H): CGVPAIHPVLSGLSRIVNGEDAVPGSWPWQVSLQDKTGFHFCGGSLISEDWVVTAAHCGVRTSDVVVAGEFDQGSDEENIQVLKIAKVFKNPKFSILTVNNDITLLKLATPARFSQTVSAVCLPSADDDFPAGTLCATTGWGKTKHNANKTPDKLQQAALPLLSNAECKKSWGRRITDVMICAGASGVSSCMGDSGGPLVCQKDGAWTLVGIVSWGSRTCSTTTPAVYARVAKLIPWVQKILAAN
Sequence of SGPI-2 (O46162 57-91): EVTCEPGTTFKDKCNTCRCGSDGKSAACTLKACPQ

Molecule	kcat/KM, CTRB2 (CTRB2 [1])	kcat, CTRB2 (CTRB2 [1])	Km (CTRB2 [1])	kcat/KM, CTRB1 D236R (CTRB1 D236R)	kcat, CTRB1 D236R (CTRB1 D236R)	Km (CTRB1 D236R)	kcat/KM, CTRB1 S242T (CTRB1 S242T)	kcat, CTRB1 S242T (CTRB1 S242T)	Km (CTRB1 S242T)	kcat/KM, CTRB1 (CTRB1)	Km (CTRB1)	kcat/KM, bCTRA (bCTRA)	kcat, bCTRA (bCTRA)	Km (bCTRA)	other results
H-Ala-Ala-Pro-Phe-p-nitroanilide [H-AAPF-pNA]	36000 M⁻¹ s⁻¹	10.9 s⁻¹	304 µM	45000 M⁻¹ s⁻¹	9.64 s⁻¹	214 µM	39000 M⁻¹ s⁻¹	21.3 s⁻¹	550 µM	40000 M⁻¹ s⁻¹	575 µM	55000 M⁻¹ s⁻¹	20.3 s⁻¹	371 µM	reduction in kcat/KM on removal of the Suc group, CTRB2 (CTRB2 [1]; [4]): 36 fold; reduction in kcat/KM on removal of the Suc group, CTRB1 (CTRB1; [4]): 4 fold
SGPI-2 (from UniProt O46162)	–	–	–	–	–	–	–	–	–	–	–	–	–	–	Kd [2]: 1.1 nM
Suc-Ala-Ala-Pro-Phe-p-nitroanilide [Suc-AAPF-pNA]	1.3e+06 M⁻¹ s⁻¹	26.1 s⁻¹	20.4 µM	2e+06 M⁻¹ s⁻¹	36.0 s⁻¹	17.9 µM	180000 M⁻¹ s⁻¹	38.4 s⁻¹	220 µM	160000 M⁻¹ s⁻¹	219 µM	790000 M⁻¹ s⁻¹	36.9 s⁻¹	46.6 µM	kcat/KM of CTRB2 relative to CTRB1 (CTRB2 [1]; more efficient than CTRB1): 8.1 fold; kcat/KM of CTRB1 D236R relative to CTRB1 (CTRB1 D236R; more efficient than CTRB1): 12.5 fold; kcat/KM of bCTRA relative to CTRB1 (bCTRA; more efficient than CTRB1): 5 fold
Schistocerca gregaria proteinase inhibitor 2 [wild-type SGPI-2]	–	–	–	–	–	–	–	–	–	–	–	–	–	–	Kd (human CTRB2): 0.16 nM
β-casein: bovine β-casein, protein substrate (protein, UniProt P02666 16-224, looked up) Beta-casein: RELEELNVPGEIVESLSSSEESITRINKKIEKFQSEEQQQTEDELQDKIHPFAQTQSLVYPFPGPIPNSLPQNIPPLTQTPVVVPPFLQPEVMGVSKVKEAMAPKHKEMPFPKYPVEPFTESQSLTLTDVENLHLPLPLLQSWMHQPHQPLPPTVMFPPQSVLSLSQSKVLPVPQKAVPYPQRDMPIQAFLLYQEPVLGPVRGPFPIIV	–	–	–	–	–	–	–	–	–	–	–	–	–	–	digestion activity of CTRB2 relative to CTRB1 (CTRB2 [3]): 2.3 fold
